# Screening data deposited in PubChem by Johns Hopkins Ion Channel Center.
# Sampled rows, rich in hits. Any-hit rate of the full collection: about 3.1%.
# KCNK9 block: human KCNK9 channel inhibition. Q9NPC2. HEK293 KCNK9, FluxOR thallium flux fluorescence; active compounds read low. B-score at 10 µM. 310,000 tested, 1.2% active. AID 488922;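 active means ratio B-score over 3 SD below the library mean, with starting fluorescence within 5 SD of its mean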;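 further: negative B-score means less thallium flux so channel inhibition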
# KCNQ1 inh: inhibitors of human KCNQ1 potassium channel; B-score at 10 µM; AID 2642; P51787; CHO-K1 KCNQ1, FluxOR thallium flux fluorescence; active compounds read high; 310,000 tested, 1.3% active;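 active means compounds whose thallium flux B-score, printed positive for inhibition, exceeds three library SD while starting fluorescence stays within three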;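 further: channel opened by potassium depolarization with thallium stimulus after 20 min compound exposure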
# hERG protect: hERG (human) protection from proarrhythmic block; Q12809; CHO-hERG, FluxOR thallium flux, dofetilide IC70 present; activation (rescue from dofetilide block), less the hit threshold, % at 10 µM; 310,000 tested, 0.51% active;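 active means activation above the mean of controls blocked by dofetilide plus 5 SD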;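 further: thallium influx through hERG after potassium depolarization seen as dye fluorescence rise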
# KCNK3 block: human KCNK3 channel inhibition, primary screen; 340,000 tested, 0.84% active; O14649; AID 602410; B-score at 10 µM; CHO-KCNK3 thallium flux, FluxOR fluorescence; active compounds read low;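 active means B-score under library mean minus 4 SD, starting fluorescence ratio at most library mean plus 5 SD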;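 further: more negative B-score means stronger inhibition of thallium flux through KCNK3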
# KCNQ1 act: human KCNQ1 channel potentiation or activation | P51787 | CHO-K1 KCNQ1, thallium flux FluxOR fluorescence; active compounds read high | B-score at 10 µM | 310,000 tested, 0.35% active;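 active means fluorescence ratio B-score, a plate-corrected score, at least three library SD, with initial intensity B-score within 5 SD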
#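 Test system: CHO-K1 cells stably expressing KCNQ1 / Medium: assay buffer / Also added: depolarizing K+/Tl+ stimulus, K2SO4 and Tl2SO4 each 12.5 mM in 5x stock / Incubation: 90 min dye loading and 20 min compound exposure, both at room temperature / Signal: thallium influx via FluxOR fluorescence, kinetic imaging / Evaluation: B score of baseline-normalized fluorescence ratio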
# KCNK9 block conf: human KCNK9 inhibitor confirmation; HEK293 KCNK9 cells, FluxOR thallium flux fluorescence; inhibition, % at 10 µM; 4,900 tested, 43% active; shares compounds with KCNK9 block;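 active means thallium signal inhibited by more than 5 SD of the compound-free buffer control wells, on both duplicate plates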;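 further: 0% = assay buffer control wells without compound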
# Kir2-1 spec: selectivity of KCNK9 modulators against mouse Kir2.1; shares compounds with KCNK9 block; Kir2.1 cells, FluxOR thallium flux fluorescence; inhibition, % at 10 µM; 4,900 tested, 4% active; AID 492993;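 active means thallium signal drop more than 5 SD beyond the mean of the no-compound control wells, seen in both duplicate plates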;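 further: signal is fluorescence rise after thallium addition divided by baseline fluorescence; plate controls were assay buffer only for no effect and full block by chlorpromazine control for full effect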
# KCNK9 uninduced: second check of KCNK9 modulator effects in non-induced HEK293 cells | shares compounds with KCNK9 block | FluxOR thallium flux | inhibition, % at 10 µM | 4,900 tested, 40% active | AID 492997;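 active means thallium signal drop beyond 5 SD of the untreated control mean, on both duplicate plates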;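 further: plate controls were buffer only IC0 wells for no effect and SID17386958 at its maximal inhibitory level for full effect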
# * = called active by the depositor; i = inactive; · = no result given.
SMILES,KCNK9 block,KCNQ1 inh,hERG protect,KCNK3 block,KCNQ1 act,KCNK9 block conf,Kir2-1 spec,KCNK9 uninduced
c1ccc(COC2CCCN(Cc3nc(Cc4ccccc4)no3)C2)cc1 (centres undefined),i,i,-9,i,i,i,i,i
O=C1CCc2cc(S(=O)(=O)NC3CCCCC3)cc3c2N1CC3,i,i,-16,i,i,·,·,·
Cc1ccc(OCCOC(=O)C2CCN(S(=O)(=O)c3ccc(C)c(C)c3)CC2)cc1,i,i,-7,i,i,i,i,i
C(=N\N1CCN(C2c3ccccc3-c3ccccc32)CC1)/c1ccccn1,i,i,-8,i,i,·,·,·
CCSC1=C(C#N)C(c2ccccc2Cl)C(C(=O)c2cccs2)C(O)(C(F)(F)F)N1 (centres undefined),i,i,-19,i,i,·,·,·
COC(=O)C1CCC(=O)N1C(c1ccc(OC)cc1)c1cc(OC)c(OC)c(OC)c1 (centres undefined),·,·,·,i,·,·,·,·
Cc1nc(C)c(-c2ccc(SCc3ccc(Cl)cc3)nn2)s1,i,i,-9,i,i,i,i,i
CSc1nc(N)nc2c1ncn2C1OC(CO)CC1O (centres undefined),·,·,·,i,·,·,·,·
CSc1ccccc1OCc1cc(C(=O)N2CCc3sccc3C2)no1,i,i,-7,i,i,i,i,i
Cc1cc(Cl)ccc1C(=O)C1CCCN(C(=O)c2cnn(C(C)C)c2)C1 (centres undefined),i,i,-5,i,i,i,i,i
CC(C)(C)C1CCc2onc(C(=O)NCc3ccc(F)cc3)c2C1 (centres undefined),i,i,-9,i,i,i,i,i
CCOC(=O)[C@@H]1[C@H]2COc3ccc(Br)cc3[C@@H]2N2C(=O)N(c3ccccc3)C(=O)[C@@]12C,-9*,i,-3,i,i,52%*,i,30%*
COc1cccc(C2CCCN2Cc2nc(CCC(C)C)no2)c1 (centres undefined),i,i,-15,i,i,i,i,i
Cc1ccnc(Nc2nc(-c3c(C)nc4sccn34)cs2)c1,-17*,i,-14,i,i,40%*,i,28%*
O=C(Nc1cscc1S(=O)(=O)c1ccccc1)c1ccccc1Cl,-8.6*,i,-3,i,i,41%*,i,34%*
O=C(Nc1nc(-c2cccs2)c(-c2ccccc2)s1)c1ccco1,-9*,i,-16,i,i,62%*,i,26%*
COc1ccc(N2C(=O)c3ccccc3NC2c2ccc(OC)c(COc3ccccn3)c2)cc1 (centres undefined),i,i,-15,i,i,·,·,·
O=C(CCSc1ccc(Cl)cc1)N1CCN(S(=O)(=O)c2ccccc2)CC1,·,·,·,i,·,·,·,·
O=C(CSc1ccc(F)cc1)NC12CC3CC(CC(C3)C1)C2,i,i,-12,i,i,·,·,·
CC(C)c1ccc(/C=C/C(=O)NCCCc2ccccc2)cc1,i,6*,-5,i,i,i,i,i
CC(OC(=O)c1cc(S(=O)(=O)N2CCOCC2)ccc1F)C(=O)NCc1ccc2c(c1)OCO2 (centres undefined),i,i,-16,i,i,·,·,·
NS(=O)(=O)c1ccc(NC(=O)C2COc3ccccc3O2)cc1 (centres undefined),i,i,-7,·,i,·,·,·
Cc1cc(NC(=O)c2cc(-c3cccs3)nc3ccccc23)no1,-9.6*,i,-9,i,i,38%*,i,i
COc1cc(CN(C)C(C)C(=O)Nc2ccc([N+](=O)[O-])cc2Cl)ccc1OC(F)F (centres undefined),i,i,-12,i,i,·,·,·
O=C(CCc1ccc(Oc2cc([N+](=O)[O-])cc([N+](=O)[O-])c2)cc1)N1CCCCCC1,-10*,i,-7,i,i,46%*,i,i
SMILES,KCNK9 block,KCNQ1 inh,hERG protect,KCNK3 block,KCNQ1 act,KCNK9 block conf,Kir2-1 spec,KCNK9 uninduced
COc1ccc(-c2noc(CSc3nnc(Cc4ccccc4)n3-c3ccc(Cl)cc3)n2)cc1,i,i,-14,i,i,i,i,i
O=C(N/N=C/c1cccs1)c1cc(-c2cccc3ccccc23)n[nH]1,-13*,i,-5,i,i,54%*,i,32%*
CC(=O)Nc1cccc(NC(=O)c2ccc3c(c2)CCN3S(=O)(=O)c2ccccc2)c1,i,i,-9,i,i,·,·,·
CN(C)CCn1c(=O)n(C2CCCCC2)c(=O)c2c3c(sc21)CCCCC3,i,i,-5,i,i,i,i,i
COc1ccc(CCNC(=O)c2cc(-c3ccccc3)c(N3CCOCC3)s2)c(OC)c1OC,i,i,-8,i,i,i,i,i
O=C(Nc1nc(-c2ccccc2)cs1)c1cccs1,i,i,-13,i,i,·,·,·
O=C1ON=C(c2ccccc2)/C1=C/c1ccc(O)cc1,i,i,4,i,i,i,i,i
CC(=O)c1cccc(S(=O)(=O)N2CCC(C(=O)Oc3ccc(-c4nnco4)cc3)CC2)c1,·,·,·,i,·,·,·,·
CCOC(=O)C1CCN(Cc2coc3c(Cl)cc(Cl)cc3c2=O)CC1,i,i,-10,i,i,i,i,i
Cc1c(Cc2ccccc2)c(=O)oc2cc(OCC(=O)NCC3CCC(C(=O)O)CC3)ccc12 (centres undefined),i,i,-6,i,i,·,·,·
CC1CC(C)CN(S(=O)(=O)c2ccc(NC(=O)C3COc4ccccc4O3)cc2)C1 (centres undefined),i,i,-6,i,i,i,i,i
Cc1cc(C)c(C#N)c(SCC(=O)c2cc(C)n(CCc3ccccc3)c2C)n1,-8.2*,i,-10,i,i,32%*,i,34%*
COc1cc(/C=C2\C(=N)N3N=CSC3=NC2=O)ccc1OS(=O)(=O)c1ccccc1[N+](=O)[O-],i,i,-5,i,i,i,i,i
CCN(CC)S(=O)(=O)c1ccc(N2CCOCC2)c(NC(=O)c2ccc3ccccc3c2)c1,-9.9*,i,-3,i,i,i,i,28%*
Cc1ccc(C)c(C(=O)COC(=O)c2cc([N+](=O)[O-])ccc2NCCO)c1,-8.2*,i,-9,i,11*,59%*,i,i
CC(=O)c1cccc(NC(=O)COC(=O)CCC(=O)c2cccs2)c1,·,·,·,i,·,·,·,·
CCc1ccc(-c2cc(C)no2)cc1S(=O)(=O)N1CCN(c2cc(C)ccc2C)CC1,i,i,-8,i,i,i,i,i
CCOC(=O)CN(C(=O)COc1nc(-c2ccccc2)cc(C)c1C#N)c1ccc(C)cc1,i,i,-10,i,i,i,i,i
Clc1cccc(COn2c(-c3ccc(Cl)cc3Cl)nc3ncccc32)c1,-8.8*,i,-11,i,i,46%*,i,35%*
